# Assay results: ChEMBL document CHEMBL4689842, “EUbOPEN Chemogenomics Library wave 1” (2021)
# System: HEK-293T
# Test: Multiplex assay against HEK293T;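 as to Population Tubulin-Different-Phenotype (%): share of the cells with healthy nuclei that show this phenotype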
# Type: toxicity, cell-based
# Settings: human
# Summary of the method: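 Imaging took place on a CQ1 microscope at 37°C and 5% CO2 once compound had been added to live cells stained at seeding with Hoechst33342, BioTracker Green Microtubule Cytoskeleton Dye, MitoTracker Red and Annexin V Alexa Fluor 680. CellPathfinder machine-learning gating classed cells as Hoechst high-intensity objects or normal cells, classed normal cells as having healthy, pyknosed or fragmented nuclei, and classed pyknosed cells as mitotic or apoptotic. Tubulin, mitochondrial-mass and membrane-permeability phenotypes are per cents of the healthy-nucleus cells.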
# [1] = 12 h, 1 µM, compound concentration 1 uM, replicate 1
# [2] = 12 h, 1 µM, compound concentration 1 uM, replicate 2
# [3] = 12 h, 10 µM, compound concentration 10 uM, replicate 1
# [4] = 12 h, 10 µM, compound concentration 10 uM, replicate 2
# [5] = 24 h, 1 µM, compound concentration 1 uM, replicate 1
# [6] = 24 h, 1 µM, compound concentration 1 uM, replicate 2
# [7] = 24 h, 10 µM, compound concentration 10 uM, replicate 1
# [8] = 24 h, 10 µM, compound concentration 10 uM, replicate 2
# [9] = 48 h, 1 µM, compound concentration 1 uM, replicate 1
# [10] = 48 h, 1 µM, compound concentration 1 uM, replicate 2
# [11] = 48 h, 10 µM, compound concentration 10 uM, replicate 1
# [12] = 48 h, 10 µM, compound concentration 10 uM, replicate 2
structure (smiles),measurement,setting,value
Cc1c(-c2ccc(O)cc2)n(Cc2ccc(OCCN3CCCCCC3)cc2)c2ccc(O)cc12 [BAZEDOXIFENE],Population Apoptotic (%),[1],40%
same,Population Fragmented Nuclei (%),[1],15%
same,Population Healthy Nuclei (%),[1],32%
same,Population Hoechst High Intensity Objects (%),[1],16%
same,Population Membrane Permeable-Phenotype (%),[1],0%
same,Population Mitochondria Different-Phenotype (%),[1],93%
same,Population Mitotic Cells (%),[1],59%
same,Population Normal (%),[1],83%
same,Population Pyknosed Nuclei (%),[1],52%
same,Population Tubulin-Different-Phenotype (%),[1],77%
same,Population Apoptotic (%),[2],12%
same,Population Fragmented Nuclei (%),[2],10%
same,Population Healthy Nuclei (%),[2],43%
same,Population Hoechst High Intensity Objects (%),[2],6%
same,Population Membrane Permeable-Phenotype (%),[2],11%
same,Population Mitochondria Different-Phenotype (%),[2],36%
same,Population Mitotic Cells (%),[2],87%
same,Population Normal (%),[2],93%
same,Population Pyknosed Nuclei (%),[2],46%
same,Population Tubulin-Different-Phenotype (%),[2],38%
same,Total Cell Count,[2],168
same,Population Fragmented Nuclei (%),[3],14%
same,Population Healthy Nuclei (%),[3],8%
same,Population Hoechst High Intensity Objects (%),[3],21%
same,Population Membrane Permeable-Phenotype (%),[3],0%
same,Population Mitochondria Different-Phenotype (%),[3],90%
same,Population Normal (%),[3],78%
same,Population Pyknosed Nuclei (%),[3],77%
same,Population Tubulin-Different-Phenotype (%),[3],72%
same,Total Cell Count,[3],161
same,Population Apoptotic (%),[4],88%
same,Population Fragmented Nuclei (%),[4],9%
same,Population Healthy Nuclei (%),[4],7%
same,Population Hoechst High Intensity Objects (%),[4],10%
same,Population Membrane Permeable-Phenotype (%),[4],10%
same,Population Mitochondria Different-Phenotype (%),[4],100%
same,Population Mitotic Cells (%),[4],11%
same,Population Normal (%),[4],89%
same,Population Pyknosed Nuclei (%),[4],83%
same,Population Tubulin-Different-Phenotype (%),[4],100%
same,Total Cell Count,[4],159
same,Population Apoptotic (%),[5],44%
same,Population Fragmented Nuclei (%),[5],13%
same,Population Healthy Nuclei (%),[5],45%
same,Population Hoechst High Intensity Objects (%),[5],13%
same,Population Membrane Permeable-Phenotype (%),[5],5%
same,Population Mitochondria Different-Phenotype (%),[5],84%
same,Population Mitotic Cells (%),[5],55%
same,Population Normal (%),[5],86%
same,Population Pyknosed Nuclei (%),[5],40%
same,Population Tubulin-Different-Phenotype (%),[5],54%
same,Total Cell Count,[5],180
same,Population Apoptotic (%),[6],18%
same,Population Fragmented Nuclei (%),[6],8%
same,Population Healthy Nuclei (%),[6],50%
same,Population Hoechst High Intensity Objects (%),[6],8%
same,Population Membrane Permeable-Phenotype (%),[6],9%
same,Population Mitochondria Different-Phenotype (%),[6],40%
same,Population Mitotic Cells (%),[6],81%
same,Population Normal (%),[6],91%
same,Population Tubulin-Different-Phenotype (%),[6],53%
same,Total Cell Count,[6],207
same,Population Apoptotic (%),[7],96%
same,Population Fragmented Nuclei (%),[7],13%
same,Population Healthy Nuclei (%),[7],9%
same,Population Hoechst High Intensity Objects (%),[7],21%
same,Population Membrane Permeable-Phenotype (%),[7],0%
same,Population Mitochondria Different-Phenotype (%),[7],100%
same,Population Mitotic Cells (%),[7],3%
same,Population Normal (%),[7],78%
same,Population Pyknosed Nuclei (%),[7],76%
same,Population Tubulin-Different-Phenotype (%),[7],92%
same,Total Cell Count,[7],175
same,Population Apoptotic (%),[8],90%
same,Population Fragmented Nuclei (%),[8],9%
same,Population Healthy Nuclei (%),[8],5%
same,Population Hoechst High Intensity Objects (%),[8],8%
same,Population Membrane Permeable-Phenotype (%),[8],33%
same,Population Mitochondria Different-Phenotype (%),[8],88%
same,Population Mitotic Cells (%),[8],10%
same,Population Normal (%),[8],91%
same,Population Pyknosed Nuclei (%),[8],84%
same,Population Tubulin-Different-Phenotype (%),[8],88%
same,Total Cell Count,[8],168
same,Population Apoptotic (%),[9],39%
same,Population Fragmented Nuclei (%),[9],14%
same,Population Healthy Nuclei (%),[9],69%
same,Population Hoechst High Intensity Objects (%),[9],9%
same,Population Membrane Permeable-Phenotype (%),[9],3%
same,Population Mitochondria Different-Phenotype (%),[9],41%
same,Population Mitotic Cells (%),[9],60%
same,Population Normal (%),[9],90%
same,Population Pyknosed Nuclei (%),[9],16%
same,Population Tubulin-Different-Phenotype (%),[9],40%
same,Total Cell Count,[9],275
same,Population Apoptotic (%),[10],12%
same,Population Fragmented Nuclei (%),[10],3%
same,Population Healthy Nuclei (%),[10],75%
same,Population Hoechst High Intensity Objects (%),[10],2%
same,Population Membrane Permeable-Phenotype (%),[10],4%
same,Population Mitochondria Different-Phenotype (%),[10],19%
same,Population Mitotic Cells (%),[10],87%
same,Population Normal (%),[10],97%
same,Population Pyknosed Nuclei (%),[10],21%
same,Population Tubulin-Different-Phenotype (%),[10],32%
same,Total Cell Count,[10],314
same,Population Apoptotic (%),[11],91%
same,Population Fragmented Nuclei (%),[11],22%
same,Population Healthy Nuclei (%),[11],1%
same,Population Hoechst High Intensity Objects (%),[11],23%
same,Population Membrane Permeable-Phenotype (%),[11],0%
same,Population Mitochondria Different-Phenotype (%),[11],100%
same,Population Mitotic Cells (%),[11],8%
same,Population Normal (%),[11],76%
same,Population Pyknosed Nuclei (%),[11],75%
same,Population Tubulin-Different-Phenotype (%),[11],50%
same,Total Cell Count,[11],178
same,Population Apoptotic (%),[12],95%
same,Population Fragmented Nuclei (%),[12],20%
same,Population Healthy Nuclei (%),[12],6%
same,Population Hoechst High Intensity Objects (%),[12],9%
same,Population Membrane Permeable-Phenotype (%),[12],20%
same,Population Mitochondria Different-Phenotype (%),[12],90%
same,Population Mitotic Cells (%),[12],4%
same,Population Normal (%),[12],90%
same,Population Pyknosed Nuclei (%),[12],72%
same,Population Tubulin-Different-Phenotype (%),[12],90%
same,Total Cell Count,[12],163
CC(C)(O)CNc1ncc(-c2ccnc(Nc3ccnc(Cl)c3)n2)c(CC2CC2)n1,Population Apoptotic (%),[1],59%
same,Population Fragmented Nuclei (%),[1],14%
same,Population Healthy Nuclei (%),[1],25%
same,Population Hoechst High Intensity Objects (%),[1],16%
same,Population Membrane Permeable-Phenotype (%),[1],4%
same,Population Mitochondria Different-Phenotype (%),[1],90%
same,Population Mitotic Cells (%),[1],40%
same,Population Normal (%),[1],83%
same,Population Pyknosed Nuclei (%),[1],59%
same,Population Tubulin-Different-Phenotype (%),[1],75%
same,Total Cell Count,[1],287
same,Population Apoptotic (%),[2],17%
same,Population Fragmented Nuclei (%),[2],9%
same,Population Healthy Nuclei (%),[2],23%
same,Population Hoechst High Intensity Objects (%),[2],8%
same,Population Membrane Permeable-Phenotype (%),[2],13%
same,Population Mitochondria Different-Phenotype (%),[2],13%
same,Population Mitotic Cells (%),[2],82%
same,Population Normal (%),[2],91%
same,Population Pyknosed Nuclei (%),[2],67%
same,Population Tubulin-Different-Phenotype (%),[2],31%
same,Total Cell Count,[2],133
same,Population Apoptotic (%),[3],72%
same,Population Fragmented Nuclei (%),[3],11%
same,Population Healthy Nuclei (%),[3],5%
same,Population Hoechst High Intensity Objects (%),[3],23%
same,Population Membrane Permeable-Phenotype (%),[3],13%
same,Population Mitochondria Different-Phenotype (%),[3],93%
same,Population Mitotic Cells (%),[3],27%
same,Population Normal (%),[3],76%
same,Population Pyknosed Nuclei (%),[3],83%
same,Population Tubulin-Different-Phenotype (%),[3],86%
same,Total Cell Count,[3],381
same,Population Apoptotic (%),[4],52%
same,Population Fragmented Nuclei (%),[4],4%
same,Population Healthy Nuclei (%),[4],3%
same,Population Hoechst High Intensity Objects (%),[4],14%
same,Population Membrane Permeable-Phenotype (%),[4],28%
same,Population Mitochondria Different-Phenotype (%),[4],85%
same,Population Mitotic Cells (%),[4],47%
same,Population Normal (%),[4],85%
same,Population Pyknosed Nuclei (%),[4],91%
same,Population Tubulin-Different-Phenotype (%),[4],42%
same,Total Cell Count,[4],213
same,Population Apoptotic (%),[5],49%
same,Population Fragmented Nuclei (%),[5],12%
same,Population Healthy Nuclei (%),[5],28%
same,Population Hoechst High Intensity Objects (%),[5],15%
same,Population Membrane Permeable-Phenotype (%),[5],1%
same,Population Mitochondria Different-Phenotype (%),[5],82%
same,Population Mitotic Cells (%),[5],50%
same,Population Normal (%),[5],84%
same,Population Pyknosed Nuclei (%),[5],58%
same,Population Tubulin-Different-Phenotype (%),[5],89%
same,Total Cell Count,[5],319
same,Population Apoptotic (%),[6],27%
same,Population Fragmented Nuclei (%),[6],9%
same,Population Healthy Nuclei (%),[6],34%
same,Population Hoechst High Intensity Objects (%),[6],5%
same,Population Membrane Permeable-Phenotype (%),[6],6%
same,Population Mitochondria Different-Phenotype (%),[6],27%
same,Population Mitotic Cells (%),[6],72%
same,Population Normal (%),[6],94%
same,Population Pyknosed Nuclei (%),[6],56%
same,Population Tubulin-Different-Phenotype (%),[6],68%
same,Total Cell Count,[6],145
same,Population Apoptotic (%),[7],73%
same,Population Fragmented Nuclei (%),[7],15%
same,Population Healthy Nuclei (%),[7],3%
same,Population Hoechst High Intensity Objects (%),[7],23%
same,Population Membrane Permeable-Phenotype (%),[7],11%
same,Population Mitochondria Different-Phenotype (%),[7],100%
same,Population Mitotic Cells (%),[7],26%
same,Population Normal (%),[7],76%
same,Population Pyknosed Nuclei (%),[7],81%
same,Population Tubulin-Different-Phenotype (%),[7],100%
same,Total Cell Count,[7],382
same,Population Apoptotic (%),[8],64%
same,Population Fragmented Nuclei (%),[8],2%
same,Population Healthy Nuclei (%),[8],2%
same,Population Hoechst High Intensity Objects (%),[8],16%
same,Population Membrane Permeable-Phenotype (%),[8],40%
same,Population Mitochondria Different-Phenotype (%),[8],80%
same,Population Mitotic Cells (%),[8],35%
same,Population Normal (%),[8],83%
same,Population Pyknosed Nuclei (%),[8],94%
same,Population Tubulin-Different-Phenotype (%),[8],40%
same,Total Cell Count,[8],208
same,Population Apoptotic (%),[9],40%
same,Population Fragmented Nuclei (%),[9],22%
same,Population Healthy Nuclei (%),[9],29%
same,Population Hoechst High Intensity Objects (%),[9],17%
same,Population Membrane Permeable-Phenotype (%),[9],3%
same,Population Mitochondria Different-Phenotype (%),[9],62%
same,Population Mitotic Cells (%),[9],59%
same,Population Normal (%),[9],82%
same,Population Pyknosed Nuclei (%),[9],47%
same,Population Tubulin-Different-Phenotype (%),[9],68%
same,Total Cell Count,[9],360
same,Population Apoptotic (%),[10],25%
same,Population Fragmented Nuclei (%),[10],5%
same,Population Healthy Nuclei (%),[10],68%
same,Population Hoechst High Intensity Objects (%),[10],5%
same,Population Membrane Permeable-Phenotype (%),[10],10%
same,Population Mitochondria Different-Phenotype (%),[10],10%
same,Population Mitotic Cells (%),[10],75%
same,Population Normal (%),[10],94%
same,Population Pyknosed Nuclei (%),[10],26%
same,Population Tubulin-Different-Phenotype (%),[10],57%
same,Total Cell Count,[10],209
same,Population Apoptotic (%),[11],72%
same,Population Fragmented Nuclei (%),[11],22%
same,Population Healthy Nuclei (%),[11],1%
same,Population Hoechst High Intensity Objects (%),[11],28%
same,Population Membrane Permeable-Phenotype (%),[11],25%
same,Population Mitochondria Different-Phenotype (%),[11],100%
same,Population Mitotic Cells (%),[11],27%
same,Population Normal (%),[11],71%
same,Population Pyknosed Nuclei (%),[11],76%
same,Population Tubulin-Different-Phenotype (%),[11],100%
same,Total Cell Count,[11],373
same,Population Apoptotic (%),[12],63%
same,Population Fragmented Nuclei (%),[12],6%
same,Population Healthy Nuclei (%),[12],3%
same,Population Hoechst High Intensity Objects (%),[12],16%
same,Population Membrane Permeable-Phenotype (%),[12],0%
same,Population Mitochondria Different-Phenotype (%),[12],71%
same,Population Mitotic Cells (%),[12],36%
same,Population Normal (%),[12],83%
same,Population Pyknosed Nuclei (%),[12],89%
same,Population Tubulin-Different-Phenotype (%),[12],71%
same,Total Cell Count,[12],212
